In ChEMBL document CHEMBL3108704, “Novel endoperoxide-based transmission-blocking antimalarials with liver- and blood-schizontocidal activities” (ACS Med Chem Lett, 2014):
Calls of active or inactive are those of the source. No cut-off for these calls is given here.

Tests used:
Plasmodium berghei [1] = test: Antimalarial activity against liver stage of Plasmodium berghei infected in human Huh7 cells after 48 hrs by luciferase assay; assay type: functional, organism-based; conditions: Huh-7, 48 h
Plasmodium falciparum = test: Antimalarial activity against chloroquine-resistant erythrocyte stage of Plasmodium falciparum W2 after 48 hrs; assay type: functional, organism-based; conditions: W2, 48 h
Plasmodium berghei [2] = test: Antisporogonic activity against GFP expressing Plasmodium berghei ANKA infected in BALB/c mouse assessed as inhibition of appearance of oocysts in Anopheles gambiae level at 25 umol/kg, ip by microscopic analysis (reference value: 83.6%); assay type: functional
Plasmodium berghei [3] = test: Antisporogonic activity against GFP expressing Plasmodium berghei ANKA infected in BALB/c mouse assessed as inhibition of appearance of oocysts in Anopheles gambiae level at 10 umol/kg, ip by microscopic analysis (reference value: 83.6%); assay type: functional
Huh-7 = test: Cytotoxicity against human HuH7 cells assessed as cell viability by Alamar Blue assay; assay type: cell-based
Mus musculus = test: Toxicity in Plasmodium berghei ANKA infected C57Bl/6J mouse assessed as adverse reactions at 30 mg/kg, ip qd for 5 days measured on day 5; assay type: organism-based; set-up: dose 30 mg/kg, route intraperitoneal; conditions: in vivo, 120 h
How it was run: (§1)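 Male C57Bl/6J mice were infected with GFP-expressing P. berghei ANKA on day 0. From day 4, compound was given i.p. at 30 mg/kg b.w. once daily for 5 consecutive days. Parasitemia was monitored daily by microscopy and flow cytometry. Survival was followed to the end of the experiment, and adverse reactions were recorded.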

Plasmodium berghei [4] = test: Antimalarial activity against GFP expressing Plasmodium berghei ANKA infected in C57Bl/6J mouse assessed as host survival at 30 mg/kg, ip qd for 5 days measured on day 5; assay type: functional, organism-based; set-up: dose 30 mg/kg; how it was run: as §1
Plasmodium berghei [5] = test: Antimalarial activity against GFP expressing Plasmodium berghei ANKA infected in C57Bl/6J mouse assessed as reduction of parasitemia at 30 mg/kg, ip qd for 5 days measured on day 5; assay type: functional, organism-based; set-up: dose 30 mg/kg; how it was run: as §1
Plasma = test: Metabolic stability of the compound in 80% human plasma assessed as formation of primaquine and carboxyprimaquine metabolite after 3 days; assay type: ADME, cell-free; conditions: 72 h
[6] = Intrinsic clearance in rat liver microsomes at 0.1 uM; assay type: ADME; conditions: read-out: CLH
How it was run: (§2)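 Compound was incubated with rat liver microsomes at 37 °C. Half-life and in vitro intrinsic clearance (μL/min/mg protein) were determined, and in vivo hepatic extraction ratio was predicted from them.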

[7] = Half life in rat liver microsomes at 0.1 uM; assay type: ADME; how it was run: as §2

SMILES | IC50 (Plasmodium berghei [1]) [nM] | IC50 (Plasmodium falciparum) [nM] | inhibition in vivo at 25 µmol/kg (Plasmodium berghei [2]) [%] | inhibition in vivo at 10 µmol/kg (Plasmodium berghei [3]) [%] | IC50 (Huh-7) [µM] | Activity (Mus musculus) | Activity (Plasmodium berghei [4]) | Activity (Plasmodium berghei [5]) | Stability (Plasma) | microsomal CLint at 0.1 µM [6] [µL/min/mg] | half-life at 0.1 µM [7] [min]
C[C@@H]1CC[C@H]2[C@@H](C)C(=O)O[C@@H]3O[C@@]4(C)CC[C@@H]1[C@]32OO4 [ARTEMISININ] | > 10000 | 8.2 |  |  |  |  |  |  |  |  | 
COc1cc(NC(C)CCCNCc2ccc(CO[C@H]3O[C@@H]4O[C@]5(C)CC[C@H]6[C@H](C)CC[C@@H]([C@H]3C)[C@@]46OO5)cc2)c2ncccc2c1 (stereo not given in full) | 155 | 12.5 |  |  |  |  |  |  |  |  | 
COc1cc(NC(C)CCCNC(=O)CC2CCC3(CC2)OOC2(OO3)C3CC4CC(C3)CC2C4)c2ncccc2c1 (stereo not given) | 604 | 36.5 | 11.4 | 66.7 | 2.57 |  |  |  |  |  | 
COc1cc(NC(C)CCCNC(=O)C2CCC3(CC2)OOC2(OO3)C3CC4CC(C3)CC2C4)c2ncccc2c1 (stereo not given) | 538 | 21.1 | 0 | 68.6 | > 100 | Non-toxic | Active | Active | Stable | 133 | 10
COc1cc(NC(C)CCCNC(=O)c2ccc(CO[C@H]3O[C@@H]4O[C@]5(C)CC[C@H]6[C@H](C)CC[C@@H]([C@H]3C)[C@@]46OO5)cc2)c2ncccc2c1 (stereo not given in full) | 67 | 5.1 |  |  | 73 |  |  |  |  |  | 
COc1cc(NC(C)CCCNC(=O)C[C@H]2O[C@@H]3O[C@]4(C)CC[C@H]5[C@H](C)CC[C@@H]([C@H]2C)[C@@]35OO4)c2ncccc2c1 (stereo not given in full) | 523 | 9.1 |  |  |  |  |  |  |  |  | 
COc1cc(NC(C)CCCNCC[C@H]2O[C@@H]3O[C@]4(C)CC[C@H]5[C@H](C)CC[C@@H]([C@H]2C)[C@@]35OO4)c2ncccc2c1 (stereo not given in full) | > 1000 | 9.3 |  |  | 32.8 |  |  |  |  |  | 
COc1cc(NC(C)CCCNCC2CCC3(CC2)OOC2(OO3)C3CC4CC(C3)CC2C4)c2ncccc2c1 (stereo not given) | > 1000 | 45.2 | 5.9 | 42.9 | 5.02 |  |  |  | Stable | 51.2 | 27
COc1cc(NC(C)CCCNC2CCC3(CC2)OOC2(OO3)C3CC4CC(C3)CC2C4)c2ncccc2c1 (stereo not given) | 330 | 21.6 | 13.3 | 36.4 | 8.2 |  |  |  |  |  | 
COc1cc(NC(C)CCCN)c2ncccc2c1 (stereo not given) [PRIMAQUINE] |  |  | 2.2 | 35.5 |  |  |  |  |  |  | 
CCOC(=O)C1CCC2(CC1)OOC1(OO2)C2CC3CC(C2)CC1C3 (stereo not given) | > 10000 | 128 |  |  |  |  |  |  |  |  | 
